Measured values reported in ChEMBL document CHEMBL3120160, “Nucleotide prodrugs of 2'-deoxy-2'-spirooxetane ribonucleosides as novel inhibitors of the HCV NS5B polymerase” (J Med Chem, 2014).

What was measured:
[1] = Cytotoxicity against human HuH7 cells assessed as inhibition of cell proliferation after 3 days by BrdU incorporation assay; assay type: cell-based, Huh-7
Method in brief: (§1)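 Huh7 HCV replicon cells treated with compound for 3 days in 384-well format; antiviral EC50 and cytotoxic CC50 are each the mean of at least three repeats.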

Hepatitis C virus [2] = experiment: Antiviral activity against Hepatitis C virus genotype 1b in human Huh7-luc clone ET replicon cells assessed as inhibition of replicon replication after 3 days by luciferase assay; assay type: functional, organism-based, Hepacivirus hominis; conditions: Huh-7, 72 h; method in brief: as §1
[3] = Inhibition of wild type Hepatitis C virus truncated NS5B RNA dependent RNA polymerase lacking C-terminal 21 aminoacids using cIRES as template after 2 hrs by filter plate assay; parameters: species or system Hepacivirus hominis
Method in brief: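 Wild-type HCV RdRp biochemical assay, tested with the nucleoside 5′-triphosphate (NTP) form; value reported as Ki, the average of two independent experiments.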

Liver [4] = experiment: AUC (0 to infinity) in Sprague-Dawley rat liver assessed as triphosphate metabolite level at 50 mg/kg, po administered as single dose; assay type: ADME, organism-based; parameters: time infinity, dose 50 mg/kg, route oral; conditions: in vivo
Liver [5] = experiment: AUC (0 to last) in Sprague-Dawley rat liver assessed as triphosphate metabolite level at 50 mg/kg, po administered as single dose; assay type: ADME, organism-based; parameters: time 0 - last, dose 50 mg/kg, route oral; conditions: in vivo
Liver [6] = experiment: Tmax in Sprague-Dawley rat liver assessed as triphosphate metabolite level at 50 mg/kg, po administered as single dose; assay type: ADME, organism-based; parameters: dose 50 mg/kg, route oral; conditions: in vivo
Liver [7] = experiment: Cmax in Sprague-Dawley rat liver assessed as triphosphate metabolite level at 50 mg/kg, po administered as single dose measured per gm of tissue; assay type: ADME, organism-based; parameters: dose 50 mg/kg, route oral; conditions: in vivo
Hepatocyte [8] = experiment: Prodrug activation in human hepatocytes assessed as triphosphate metabolite formation at 10 uM after 8 hrs by LC-MS analysis; assay type: ADME, cell-based
Method in brief: (§2)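 Prodrugs incubated at 10 μM with rat or human hepatocyte cultures; triphosphate metabolite quantified by LC–MS of cell lysates at 2 and 8 h.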

Hepatocyte [9] = experiment: Prodrug activation in rat hepatocytes assessed as triphosphate metabolite formation at 10 uM after 8 hrs by LC-MS analysis; assay type: ADME, cell-based; method in brief: as §2
Hepatocyte [10] = experiment: Prodrug activation in human hepatocytes assessed as triphosphate metabolite formation at 10 uM after 2 hrs by LC-MS analysis; assay type: ADME, cell-based; method in brief: as §2
Hepatocyte [11] = experiment: Prodrug activation in rat hepatocytes assessed as triphosphate metabolite formation at 10 uM after 2 hrs by LC-MS analysis; assay type: ADME, cell-based; method in brief: as §2
Hepatitis C virus [12] = experiment: Ratio of EC50 for Hepatitis C virus genotype 1b harboring NS5B polymerase S282T mutant gene to EC50 for Hepatitis C virus genotype 1b harboring wild type NS5B polymerase in human Huh7-luc clone ET replicon cells by luciferase assay; assay type: functional, Hepacivirus hominis, Huh-7
Hepatitis C virus [13] = experiment: Antiviral activity against Hepatitis C virus genotype 1b harboring NS5B polymerase S282T mutant gene in human Huh7-luc clone ET replicon cells assessed as inhibition of replicon replication after 3 days by luciferase assay; assay type: functional, organism-based, Hepacivirus hominis; conditions: Huh-7, 72 h
Method in brief: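 Activity measured in a transient HCV replicon assay in which the NS5B polymerase carries the S282T substitution.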

| SMILES | CC50 at 72 h [1] | EC50 (Hepatitis C virus [2]) | other results |
| --- | --- | --- | --- |
| C[C@@]1(F)[C@H](O)[C@@H](CO)O[C@H]1n1ccc(N)nc1=O | > 98 µM | 1.9 µM |  |
| O=c1ccn([C@@H]2O[C@H](CO)[C@@H](O)[C@]23CCO3)c(=O)[nH]1 | > 98 µM | > 98 µM | Ki [3]: 2.4 µM |
| Nc1ccn([C@@H]2O[C@H](CO)[C@@H](O)[C@]23CCO3)c(=O)n1 | > 98 µM | 17.1 µM |  |
| C[C@H](N[P@](=O)(OC[C@H]1O[C@@H](n2ccc(N)nc2=O)[C@@]2(CCO2)[C@@H]1O)Oc1ccccc1)C(=O)OCc1ccccc1 | > 98 µM | 35.8 µM |  |
| C[C@H](N[P@@](=O)(OC[C@H]1O[C@@H](n2ccc(N)nc2=O)[C@@]2(CCO2)[C@@H]1O)Oc1ccccc1)C(=O)OCc1ccccc1 | > 98 µM | 41.5 µM |  |
| C[C@H](N[P@](=O)(OC[C@H]1O[C@@H](n2ccc(=O)[nH]c2=O)[C@@]2(CCO2)[C@@H]1O)Oc1ccccc1)C(=O)OCc1ccccc1 | > 98 µM | 2.1 µM |  |
| CCCCOC(=O)[C@H](C)N[P@](=O)(OC[C@H]1O[C@@H](n2ccc(=O)[nH]c2=O)[C@@]2(CCO2)[C@@H]1O)Oc1ccccc1 | > 98 µM | 2.2 µM |  |
| C[C@H](N[P@@](=O)(OC[C@H]1O[C@@H](n2ccc(=O)[nH]c2=O)[C@@]2(CCO2)[C@@H]1O)Oc1cccc2ccccc12)C(=O)OCc1ccccc1 | > 98 µM | 2.3 µM |  |
| C[C@H](N[P@](=O)(OC[C@H]1O[C@@H](n2ccc(=O)[nH]c2=O)[C@@]2(CCO2)[C@@H]1O)Oc1cccc2ccccc12)C(=O)OCc1ccccc1 | > 98 µM | 3.7 µM |  |
| CCCCOC(=O)[C@H](C)NP(=O)(OC[C@H]1O[C@@H](n2ccc(=O)[nH]c2=O)[C@@]2(CCO2)[C@@H]1O)Oc1ccccc1 (stereo not given in full) | > 98 µM | 3.9 µM | AUC (Liver [4]): 10.48 µg·h/mL; AUClast (Liver [5]): 9.871 µg·h/mL; Tmax (Liver [6]): 6 h; Cmax (Liver [7]): 894 ng/g; Drug metabolism (Hepatocyte [8]): 2730 ng/mL; Drug metabolism (Hepatocyte [9]): 75 ng/mL; Drug metabolism (Hepatocyte [10]): 351 ng/mL; Drug metabolism (Hepatocyte [11]): 152 ng/mL; Ratio EC50 (Hepatitis C virus [12]): 4.8; EC50 (Hepatitis C virus [13]): 18.9 µM |
| CC[C@H](N[P@](=O)(OC[C@H]1O[C@@H](n2ccc(=O)[nH]c2=O)[C@@]2(CCO2)[C@@H]1O)Oc1ccccc1)C(=O)OCc1ccccc1 | > 98 µM | 4.6 µM |  |
| CC[C@H](N[P@@](=O)(OC[C@H]1O[C@@H](n2ccc(=O)[nH]c2=O)[C@@]2(CCO2)[C@@H]1O)Oc1ccccc1)C(=O)OCc1ccccc1 | > 98 µM | 4.9 µM |  |
| C[C@H](N[P@@](=O)(OC[C@H]1O[C@@H](n2ccc(=O)[nH]c2=O)[C@@]2(CCO2)[C@@H]1O)Oc1ccccc1)C(=O)OCc1ccccc1 | > 98 µM | 5 µM |  |
| CCCCOC(=O)[C@H](C)N[P@@](=O)(OC[C@H]1O[C@@H](n2ccc(=O)[nH]c2=O)[C@@]2(CCO2)[C@@H]1O)Oc1ccccc1 | > 98 µM | 5.3 µM |  |
| [N-]=[N+]=N[C@]1(CO)O[C@@H](n2ccc(=O)[nH]c2=O)[C@@H](O)[C@H]1O |  | > 100 µM |  |
